The text below walks through data of article PMC2709489 (Nature biotechnology, 2009).

Assay [1] relates to endogenous GSTO1 and other SE-rhodamine targets. Format: biochemical, human.
In assay [2] the target is T1, RBBP9 (Homo sapiens, UniProt O75884). Put plainly: Gel-based competitive ABPP of RBBP9 with varying Pluronic F-127. Format: biochemical. The conditions noted are these: compound 5 at 10 and 20 µM, emetine 20 µM; 400 nM RBBP9.
Assay [3] concerns the target T2, GSTO1 (Homo sapiens, UniProt P78417).
T2 sequence (P78417 1-241): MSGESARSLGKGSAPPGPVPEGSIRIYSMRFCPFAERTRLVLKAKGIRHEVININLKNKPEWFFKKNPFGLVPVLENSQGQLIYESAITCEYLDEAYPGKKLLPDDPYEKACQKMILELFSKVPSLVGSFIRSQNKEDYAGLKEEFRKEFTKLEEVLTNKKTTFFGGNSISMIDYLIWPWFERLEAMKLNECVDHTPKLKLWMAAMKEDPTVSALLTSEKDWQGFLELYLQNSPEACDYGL
Type of assay: biochemical.

Assay [4] has as its target T1, RBBP9. Kind of assay: Reversibility of RBBP9 inhibition by gel filtration. Type of assay: biochemical. The conditions noted are these: emetine 500 μM or compound 2 50 μM, 30 min, then Sephadex G-25M. Background: Size exclusion chromatography separates by hydrodynamic size, large species first.
The target in assay [5] is T2, GSTO1. Put plainly: Reversibility of GSTO1 inhibition by gel filtration. Type of assay: biochemical. The conditions noted are these: 6 and 9 at 280 μM, 7 and 8 at 28 μM, 30 min, then Sephadex G-25M. The procedure, abridged: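 Recombinant GSTO1 (2 μM) was incubated 30 min with DMSO or test compound, then split. One portion was labeled directly with SE-rhodamine. The other was passed over a Sephadex G-25M gel-filtration column before SE-rhodamine labeling. Both were resolved by SDS-PAGE with in-gel fluorescence read-out.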

For assay [6], the target named is mouse brain serine hydrolases (Homo sapiens, UniProt O75884). Type of assay: biochemical.
Sequence of mouse brain serine hydrolases (O75884 whole entry): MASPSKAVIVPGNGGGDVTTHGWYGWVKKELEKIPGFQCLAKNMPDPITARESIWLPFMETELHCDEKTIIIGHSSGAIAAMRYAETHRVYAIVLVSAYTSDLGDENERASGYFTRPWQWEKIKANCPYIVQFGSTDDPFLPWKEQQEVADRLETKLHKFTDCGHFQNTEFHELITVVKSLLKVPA
In assay [7] the target is T1, RBBP9. Format: biochemical.

Molecules are shown by their SMILES. Like-named read-outs stand apart in the source and are kept apart here.

T1 sequence (O75884 whole entry): as above

Regarding `CC[C@H]1CN2CCc3cc(OC)c(OC)cc3[C@@H]2C[C@@H]1C[C@H]1NCCc2cc(OC)c(OC)cc21` [Compound 1, Emetine], in assay [1] (20 μM), the “effect on other SE-rhodamine targets in MDA-MB-231 proteome” value is listed as “did not inhibit the labeling of GSTO1 or any of the other SE-rhodamine targets” and the “inhibition of GSTO1 in MDA-MB-231 proteome” value (“inhibition of GSTO1” below) was “did not inhibit the labeling of GSTO1”. In assay [2], the “effect of Pluronic F-127 on inhibitory activity” value is recorded as “did not diminish the inhibitory activity”. In addition, the “block of probe labeling of GSTO1 (FluoPol)” value in assay [3] is recorded as “did not block probe labeling of GSTO1”. Further, in assay [4], the “reversibility of RBBP9 inhibition” value was “reversible”.
Regarding `COc1ccc2[nH]c([S+]([O-])Cc3ncc(C)c(OC)c3C)nc2c1` (stereo not drawn) [Compound 6, omeprazole], the “inhibition of GSTO1” value in assay [1] (1 μM) is on record as “lost”; in assay [1] (20 μM), “considerably less potent”. Besides, in assay [5], the “reversibility of GSTO1 inhibition” value is “reversible”.
Take `CC[C@H]1CN2CCc3cc(OC)c(OC)cc3[C@@H]2C[C@@H]1C[C@H]1NCCc2cc(O)c(OC)cc21` [1a, Cephaeline]: the “inhibition of RBBP9 by emetine analogues (competitive ABPP)” value in assay [6] is listed as “inhibited RBBP9, albeit with reduced potency relative to emetine”.
Still for that read-out and setting: then `CC[C@H]1CN2CCc3cc(OC)c(OC)cc3[C@@H]2C[C@@H]1C[C@H]1NCCc2c1[nH]c1ccc(O)cc21` [1c, Tubulosine], with “inhibited RBBP9, albeit with reduced potency relative to emetine”.
On to `CO[C@H]1/C=C/O[C@@]2(C)Oc3c(C)c(O)c4c(O)c(c(/C=N/N5CCN(C)CC5)c(O)c4c3C2=O)NC(=O)/C(C)=C\C=C\[C@H](C)[C@H](O)[C@@H](C)[C@@H](O)[C@@H](C)[C@H](OC(C)=O)[C@@H]1C` [Compound 9, rifampicin], for which the “inhibition of GSTO1” value in assay [1] (1 μM) is recorded as “lost”; in assay [1] (20 μM), “considerably less potent”. Moreover, the “reversibility of GSTO1 inhibition” value in assay [5] is reported as “reversible”.
Regarding `N[C@@H](CCC(=O)N[C@@H](CS)C(=O)NCC(=O)O)C(=O)O` [glutathione], the “block of probe labeling of GSTO1 (FluoPol)” value in assay [3] is recorded as “No labeling”.
With `CCC1=C(C[C@H]2NCCc3cc(OC)c(OC)cc32)C[C@H]2c3cc(OC)c(OC)cc3CCN2C1` [1b, Dehydroemetine], the “inhibition of RBBP9” value in assay [7] is listed as “failed to inhibit RBBP9”.
